Measurements from ChEMBL document CHEMBL1123442 (J Med Chem, 1986).
Each block holds one molecule with its values, some of them ahead of it. Calls of active or inactive are those of the source. No cut-off for these calls is given here.

Key:
L1210 = assay: In vitro for cytotoxicity against murine leukemia cells (L1210); assay type: functional, cell-based; conditions: Mus musculus
HCT-8 = assay: In vitro for cytotoxicity against human colon tumor cells (HCT-8) in culture; assay type: functional, cell-based
poly[d(A-T)] = assay: Binding constant relative to amsacrine (Δlog K) for DNA binding by ethidium bromide displacement; conditions: Bos taurus
P388 [1] = assay: Evaluated in vivo for antitumor activity against P388 leukemia; g denotes ILS of 50% could not be reached at any dose level; assay type: functional, organism-based; conditions: Mus musculus
In short: (§1)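 Mice given 10^6 P388 leukemia cells intraperitoneally, then drug intraperitoneally in 0.1 mL 30% v/v ethanol-water on days 1, 5 and 9. D50 (mg/kg per day giving 50% ILS) read from dose-response graph. ILS at optimal dose versus untreated controls. Long-term survival counted at 30 days.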

P388 [2] = assay: In vivo for antitumor activity against P388 leukemia; assay type: functional, Mus musculus; in short: as §1
P388 [3] = assay: In vivo for antitumor activity against P388 leukemia.; assay type: functional, Mus musculus; in short: as §1
[4] = tested on: Lewis lung carcinoma cell line; assay: Evaluated in vivo for antitumor activity against Lewis lung carcinoma; g denotes ILS of 50% could not be reached at any dose level; assay type: functional, organism-based; conditions: Mus musculus
In short: (§2)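 Mice inoculated intravenously with 10^6 Lewis lung carcinoma cells, then drug intraperitoneally in 0.1 mL 30% v/v ethanol-water on days 5, 9 and 13. D50 (mg/kg per day for 50% ILS) taken from dose-response graph. ILS at optimal dose versus untreated tumor-bearing controls. Survivors counted at 40 days.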

[5] = tested on: Lewis lung carcinoma cell line; assay: Evaluated in vivo for antitumor activity against Lewis lung carcinoma; i denotes Inactive; assay type: functional, organism-based; conditions: Mus musculus; in short: as §2
[6] = tested on: Lewis lung carcinoma cell line; assay: In vivo for antitumor activity against Lewis lung carcinoma; assay type: functional, Mus musculus; in short: as §2
P388 [7] = assay: Compound was evaluated in vivo for antitumor activity against P388 leukemia; i denotes Inactive; assay type: functional, organism-based; conditions: Mus musculus; in short: as §1

Δlog K (poly[d(A-T)]): 6.75
Structure (SMILES): CNC(=O)c1ccc(Cl)c2c(Nc3ccc(NS(C)(=O)=O)cc3NC)c3ccccc3nc12
IC50 (L1210): > 1600 nM
IC50 (HCT-8): 4800 nM
D50 (P388 [1]): ILS of 50% could not be reached
ILSmax (P388 [2]): 38%
OD (P388 [3]): 150 mg/kg

Structure (SMILES): CNc1cc(NS(C)(=O)=O)ccc1Nc1c2ccccc2nc2cc(NC(=O)OC)ccc12
IC50 (L1210): 76 nM
D50 [4]: ILS of 50% could not be reached
IC50 (HCT-8): 715 nM
Δlog K (poly[d(A-T)]): 7.21
D50 (P388 [2]): 1.5 mg/kg
ILSmax (P388 [2]): 135%
ILSmax [5]: inactive
OD (P388 [3]): 13.3 mg/kg
OD [6]: 8.9 mg/kg

Δlog K (poly[d(A-T)]): 6.72
Structure (SMILES): CNc1cc(NS(C)(=O)=O)ccc1Nc1c2ccccc2nc2cc([N+](=O)[O-])ccc12
IC50 (L1210): 110 nM
D50 [4]: ILS of 50% could not be reached
IC50 (HCT-8): 140 nM
D50 (P388 [2]): 3 mg/kg
ILSmax (P388 [2]): 70%
ILSmax [5]: inactive
OD (P388 [3]): 5.9 mg/kg
OD [6]: 8.9 mg/kg

Δlog K (poly[d(A-T)]): 5.57
Structure (SMILES): CNc1cc(NS(C)(=O)=O)ccc1Nc1c2ccccc2nc2c(C(=O)NCC(N)=O)cccc12
IC50 (L1210): 3500 nM
D50 [4]: ILS of 50% could not be reached
IC50 (HCT-8): > 104 nM
D50 (P388 [2]): 45 mg/kg
ILSmax (P388 [2]): 87%
ILSmax [5]: inactive
OD (P388 [3]): 68 mg/kg
OD [6]: 45 mg/kg

Δlog K (poly[d(A-T)]): 6.79
Structure (SMILES): CNC(=O)c1cccc2c(Nc3ccc(NS(C)(=O)=O)cc3NC)c3ccc(Cl)cc3nc12
IC50 (L1210): 110 nM
D50 [4]: ILS of 50% could not be reached
IC50 (HCT-8): 1900 nM
D50 (P388 [2]): 30 mg/kg
ILSmax (P388 [2]): 61%
ILSmax [5]: inactive
OD (P388 [3]): 45 mg/kg
OD [6]: 30 mg/kg

Δlog K (poly[d(A-T)]): 5.8
Structure (SMILES): CNc1cc(NS(C)(=O)=O)ccc1Nc1c2ccccc2nc2ccc(OC)cc12
IC50 (L1210): 1200 nM
D50 [4]: ILS of 50% could not be reached
IC50 (HCT-8): 1900 nM
D50 (P388 [1]): ILS of 50% could not be reached
ILSmax (P388 [2]): 25%
ILSmax [5]: inactive
OD (P388 [3]): 100 mg/kg
OD [6]: 150 mg/kg

Δlog K (poly[d(A-T)]): 6.18
Structure (SMILES): CNc1cc(NS(C)(=O)=O)ccc1Nc1c2ccccc2nc2c(C)ccc(C)c12
IC50 (L1210): 1700 nM
IC50 (HCT-8): 2100 nM
D50 (P388 [1]): ILS of 50% could not be reached
ILSmax (P388 [7]): inactive
OD (P388 [3]): 65 mg/kg

Δlog K (poly[d(A-T)]): 6.28
Structure (SMILES): CNc1cc(NS(C)(=O)=O)ccc1Nc1c2ccccc2nc2c(C(N)=O)cccc12
IC50 (L1210): 560 nM
D50 [4]: ILS of 50% could not be reached
IC50 (HCT-8): 2800 nM
D50 (P388 [2]): 25 mg/kg
ILSmax (P388 [2]): 109%
ILSmax [5]: inactive
OD (P388 [3]): 45 mg/kg
OD [6]: 30 mg/kg

Structure (SMILES): CNc1cc(NS(C)(=O)=O)ccc1Nc1c2ccc(Br)cc2nc2c(C)cccc12
IC50 (L1210): 21 nM
D50 [4]: ILS of 50% could not be reached
IC50 (HCT-8): 49 nM
Δlog K (poly[d(A-T)]): 7.27
D50 (P388 [2]): 7 mg/kg
ILSmax (P388 [2]): 122%
OD (P388 [3]): 13.3 mg/kg
ILSmax [6]: 34%
OD [6]: 13.3 mg/kg

Δlog K (poly[d(A-T)]): 7.46
Structure (SMILES): CNc1cc(NS(C)(=O)=O)ccc1Nc1c2ccccc2nc2c1ccc1ccccc12
IC50 (L1210): 189 nM
D50 [4]: ILS of 50% could not be reached
IC50 (HCT-8): 400 nM
D50 (P388 [2]): 45 mg/kg
ILSmax (P388 [2]): 50%
ILSmax [5]: inactive
OD (P388 [3]): 45 mg/kg
OD [6]: 20 mg/kg

Δlog K (poly[d(A-T)]): 6.37
Structure (SMILES): CNc1cc(NS(C)(=O)=O)ccc1Nc1c2ccccc2nc2c(Br)cccc12
IC50 (L1210): 190 nM
D50 [4]: ILS of 50% could not be reached
IC50 (HCT-8): 1800 nM
D50 (P388 [1]): ILS of 50% could not be reached
ILSmax (P388 [2]): 35%
ILSmax [5]: inactive
OD (P388 [3]): 100 mg/kg
OD [6]: 100 mg/kg

Δlog K (poly[d(A-T)]): 6.42
Structure (SMILES): CNc1cc(NS(C)(=O)=O)ccc1Nc1c2ccccc2nc2cc(I)ccc12
IC50 (L1210): 29 nM
D50 [4]: ILS of 50% could not be reached
IC50 (HCT-8): 79 nM
D50 (P388 [2]): 10 mg/kg
ILSmax (P388 [2]): 70%
ILS max [5]: inactive
OD (P388 [3]): 45 mg/kg
OD [6]: 30 mg/kg

Structure (SMILES): CNc1cc(NS(C)(=O)=O)ccc1Nc1c2ccccc2nc2ccc(Cl)cc12
IC50 (L1210): > 1600 nM
D50 [4]: ILS of 50% could not be reached
IC50 (HCT-8): 2500 nM
D50 (P388 [1]): ILS of 50% could not be reached
ILSmax (P388 [7]): inactive
ILSmax [5]: inactive
OD (P388 [3]): 100 mg/kg
OD [6]: 150 mg/kg

Structure (SMILES): CNc1ccc2c(Nc3ccc(NS(C)(=O)=O)cc3NC)c3ccccc3nc2c1
IC50 (L1210): 5.8 nM
D50 [4]: ILS of 50% could not be reached
IC50 (HCT-8): 810 nM
Δlog K (poly[d(A-T)]): 7.53
D50 (P388 [2]): 0.2 mg/kg
ILSmax (P388 [2]): 208%
ILSmax [5]: inactive
OD (P388 [3]): 2.6 mg/kg
OD [6]: 2.6 mg/kg
